From PMC3839042 (Biochemistry, 2013)

Assays:
[1] = target: T1, S100P (Homo sapiens, UniProt P25815); assay: ITC titration of TRTK12 peptides with S100P; assay type: binding; details: for ΔCp, exp: heat capacity change upon binding, slope of ΔHcal vs temperature, ITC
T1 sequence (P25815 1-95): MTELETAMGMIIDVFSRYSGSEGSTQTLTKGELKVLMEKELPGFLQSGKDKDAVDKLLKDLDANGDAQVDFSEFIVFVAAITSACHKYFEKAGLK

[2] = target: T2, S100A2 (Homo sapiens, UniProt P29034); assay: Acrylamide dynamic quenching of peptide Trp in S100A2 complex; assay type: binding; details: Stern-Volmer constant
Outline: (§1)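 Trp quenching was run on 4–8 μM peptide with or without saturating S100 protein, in binding buffer (20 mM Tris, 0.2 mM EDTA, 1 mM TCEP, pH 7.5) containing 5 mM CaCl2 or 5 mM EDTA. Acrylamide was titrated to about 0.6 M final. Intensities were dilution-corrected, fitted to a modified Stern-Volmer equation with a static term, and averages reported.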

[3] = target: T3, S100B (Homo sapiens, UniProt P04271); assay: Acrylamide dynamic quenching of peptide Trp in S100B complex; assay type: binding; details: Stern-Volmer constant
T3 sequence (P04271 2-92 limits assumed): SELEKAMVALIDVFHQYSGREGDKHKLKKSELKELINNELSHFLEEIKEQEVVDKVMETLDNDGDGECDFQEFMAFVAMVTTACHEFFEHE
Outline: as §1

[4] = target: T2, S100A2; assay: ITC titration of TRTK12 peptides with S100A2; details: heat capacity change upon binding, slope of ΔHcal vs temperature
[5] = target: T1, S100P; assay: Steady-state emission fluorescence titration with S100P; assay type: binding; details: Trp emission
[6] = target: T3, S100B; assay: ITC titration of TRTK12 peptides with S100B; assay type: binding
[7] = ITC fit, Equation 1, 5 mM CaCl2

T2 sequence (P29034 whole entry): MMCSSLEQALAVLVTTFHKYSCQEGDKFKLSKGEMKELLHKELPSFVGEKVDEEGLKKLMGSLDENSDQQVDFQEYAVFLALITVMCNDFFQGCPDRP

| ΔCp, exp [1] [kJ·mol^−1·K^−1] | S100A2+Peptide KSV ([2]; 5 mM CaCl2) [M⁻¹] | S100B+Peptide KSV ([3]; saturating S100B, 5 mM CaCl2) [M⁻¹] | ΔCp, exp [4] [kJ·mol^−1·K^−1] | changes in the emission fluorescence intensity of the tryptophan upon peptide binding or dissociation [5] | S100A2+Peptide KSV ([2]; in the presence of 150mM NaCl) | S100B+Peptide KSV ([3]; in the presence of 150mM NaCl) | stoichiometry n (peptides per S100P dimer) [1, 7] | stoichiometry n (peptides per S100B dimer) [6, 7] | Kd [6] [nM] | Structure (SMILES) |
| --- | --- | --- | --- | --- | --- | --- | --- | --- | --- | --- |
| −0.9 ± 0.1 | 4.3 ± 0.2 | 2.4 ± 0.1 | −0.8 ± 0.1 | – | – | – | – | – | – | CC[C@H](C)[C@H](NC(=O)[C@H](CCCCN)NC(=O)[C@H](CC(N)=O)NC(=O)[C@H](Cc1c[nH]c2ccccc12)NC(=O)[C@H](CC(=O)O)NC(=O)[C@@H](NC(=O)[C@H](CCCCN)NC(=O)[C@@H](NC(=O)[C@H](CCCNC(=N)N)NC(=O)[C@H](C)NC(C)=O)[C@@H](C)O)[C@@H](C)CC)C(=O)N[C@@H](CC(C)C)C(=O)N[C@@H](CO)C(N)=O [TRTKM1] |
| −1.3 ± 0.1 | – | 7.5 ± 0.1 | – | – | – | – | – | – | – | CC[C@H](C)[C@H](NC(=O)[C@H](CCCCN)NC(=O)[C@@H](NC(=O)[C@H](CCCNC(=N)N)NC(=O)[C@@H](NC(C)=O)[C@@H](C)O)[C@@H](C)O)C(=O)N[C@@H](CC(=O)O)C(=O)N[C@@H](Cc1c[nH]c2ccccc12)C(=O)N[C@@H](CC(N)=O)C(=O)N[C@@H](CCCCN)C(=O)N[C@@H](C)C(=O)N[C@@H](CC(C)C)C(=O)N[C@@H](CO)C(N)=O [TRTKM10] |
| −1.2 ± 0.1 | 8.9 ± 0.2 | 2.8 ± 0.1 | −0.9 ± 0.1 | no observable changes | – | – | – | – | – | CC[C@H](C)[C@H](NC(=O)[C@H](CCCCN)NC(=O)[C@H](CC(N)=O)NC(=O)[C@H](Cc1c[nH]c2ccccc12)NC(=O)[C@H](CC(=O)O)NC(=O)[C@H](C)NC(=O)[C@H](CCCCN)NC(=O)[C@@H](NC(=O)[C@H](CCCNC(=N)N)NC(=O)[C@@H](NC(C)=O)[C@@H](C)O)[C@@H](C)O)C(=O)N[C@@H](CC(C)C)C(=O)N[C@@H](CO)C(N)=O [TRTKM5] |
| −0.9 ± 0.1 | – | – | −0.7 ± 0.1 | no observable changes | 4.7 ± 0.1 ^a M^−1 | 3.7 ± 0.1 ^a M^−1 | – | – | – | CC[C@H](C)[C@H](NC(=O)[C@H](CCCCN)NC(=O)[C@@H](NC(=O)[C@H](CCCNC(=N)N)NC(=O)[C@@H](NC(C)=O)[C@@H](C)O)[C@@H](C)O)C(=O)N[C@@H](C)C(=O)N[C@@H](Cc1c[nH]c2ccccc12)C(=O)N[C@@H](CC(N)=O)C(=O)N[C@@H](CCCCN)C(=O)N[C@H](C(=O)N[C@@H](CC(C)C)C(=O)N[C@@H](CO)C(N)=O)[C@@H](C)CC [TRTKM6] |
| −1.8 ± 0.1 | 8.7 ± 0.2 | 7.2 ± 0.1 | −1.6 ± 0.1 | – | – | – | 1 | 1 | – | CC[C@H](C)[C@H](NC(=O)[C@H](CCCCN)NC(=O)[C@H](CC(N)=O)NC(=O)[C@H](Cc1c[nH]c2ccccc12)NC(=O)[C@H](CC(=O)O)NC(=O)[C@@H](NC(=O)[C@H](CCCCN)NC(=O)[C@@H](NC(=O)[C@H](CCCNC(=N)N)NC(=O)[C@@H](NC(C)=O)[C@@H](C)O)[C@@H](C)O)[C@@H](C)CC)C(=O)N[C@@H](C)C(=O)N[C@@H](CO)C(N)=O [TRTKM11] |
| −1.0 ± 0.1 | 6.1 ± 1.1 | 7.2 ± 0.2 | −0.4 ± 0.1 | no observable changes | – | – | – | – | 1700 ± 100 | CC[C@H](C)[C@H](NC(=O)[C@H](C)NC(=O)[C@H](CC(N)=O)NC(=O)[C@H](Cc1c[nH]c2ccccc12)NC(=O)[C@H](CC(=O)O)NC(=O)[C@@H](NC(=O)[C@H](CCCCN)NC(=O)[C@@H](NC(=O)[C@H](CCCNC(=N)N)NC(=O)[C@@H](NC(C)=O)[C@@H](C)O)[C@@H](C)O)[C@@H](C)CC)C(=O)N[C@@H](CC(C)C)C(=O)N[C@@H](CO)C(N)=O [TRTKM9] |
